Measured values: ChEMBL document CHEMBL4373680, “Small antibacterial molecules highly active against drug-resistant Staphylococcus aureus” (Medchemcomm, 2019)
Active and inactive are the calls of the source. No cut-off for these calls is given here.

Experiments:
Klebsiella pneumoniae = assay: Antibacterial activity against Klebsiella pneumoniae ATCC 700603 after 24 hrs by tecan plate reader analysis; assay type: functional; conditions: Klebsiella pneumoniae, 700603, 24 h
Summary of the method: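 Broth microdilution MIC. Glycerol stocks grown on MacConkey agar 24 h at 37 °C, then a single colony in nutrient broth 6 h to mid-log (~10⁸ CFU/mL). Cells diluted to 10⁵ CFU/mL in Mueller Hinton broth and added to two-fold compound dilutions. Incubated 24 h at 37 °C, OD600 read. Triplicate wells, experiment run twice.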

Staphylococcus aureus [1] = assay: Antibacterial activity against Staphylococcus aureus ATCC 33591 assessed as decrease in live cells at 32 ug/ml after 2 hrs by SYTO-9/propidium iodide staining based fluorescence microscopy analysis; assay type: functional, organism-based
Summary of the method: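 Mid-log cells (~10⁸ CFU/mL) pelleted and resuspended in 0.9% saline. Treated with 32 µg/mL compound for 2 h at 37 °C, pelleted and resuspended in saline. Stained with SYTO9 (3 µM) plus PI (15 µM) for 15 min in the dark, unbound dye removed, then imaged by fluorescence microscopy at 100×.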

A549 = assay: Cytotoxicity against human A549 cells after 24 hrs by alamar blue assay; assay type: cell-based; conditions: A549, 24 h
Summary of the method: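 About 10⁴ cells/well in DMEM with 10% FBS. Medium replaced with two-fold compound dilutions and incubated 24 h at 37 °C, 5% CO₂. Alamar Blue added for a further 4 h, absorbance 570 nm (600 nm reference). Viability normalized to untreated and 0.1% Triton-X wells. Triplicates; sigmoidal fit gives the 50% viability concentration.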

Staphylococcus aureus [2] = assay: Bactericidal activity against metabolically inactive stationary phase methicillin-resistant Staphylococcus aureus R3545 assessed as log reduction in bacterial colony forming units at 32 ug/ml incubated for 6 hrs followed by plating on agar plate for 24 hrs by visual counting analysis; assay type: functional
Staphylococcus aureus [3] = assay: Antibacterial activity against methicillin-resistant Staphylococcus aureus R3545 clinical isolate after 24 hrs by tecan plate reader analysis; assay type: functional; conditions: R3545, 24 h
Summary of the method: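 Colony grown 24 h on NB agar at 37 °C, then 6 h in nutrient broth to mid-log (10⁸ CFU/mL by drop plating), diluted to 10⁵ CFU/mL in Mueller Hinton broth; added 9:1 to two-fold serial compound dilutions in MHB. Incubated 24 h, 37 °C; OD600 read. Triplicate per concentration, experiment run twice; MIC taken from the range of triplicate OD values.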

Q: What does the source list for `CCCCCCNC(=O)C[N+](C)(CCO)CCCCCCCCCCCC[N+](C)(CCO)CC(=O)NCCCCCC.O=C([O-])C(F)(F)F.O=C([O-])C(F)(F)F` (stereo not given)?
A: MIC (Klebsiella pneumoniae): 128 µg/mL; inhibition (Staphylococcus aureus [1]): Active; EC50 (A549): 194 µg/mL; Activity (Staphylococcus aureus [2]): 2.8 log10CFU/ml; MIC (Staphylococcus aureus [3]): 1 to 2 µg/mL
